Assay results: ChEMBL document CHEMBL4049387, “Combination of l-Carnitine with Lipophilic Linkage-Donating Gemcitabine Derivatives as Intestinal Novel Organic Cation Transporter 2-Targeting Oral Prodrugs” (J Med Chem, 2017)

Key:
OCTN2 = assay: Ratio of drug transport in OCTN2 (unknown origin) expressing HEK293 cells assessed as transporter-mediated drug uptake at 25 uM to drug uptake in HEK293 cells at 25 uM; type: ADME, cell-based; details: human, HEK293 cells expressing OCTN2, against HEK293 cells
Outline: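 OCTN2-transfected HEK293 cells and mock HEK293 cells incubated with 25 µM compound at 37 °C for 15 min, then cellular uptake measured; n = 2.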

[1] = Terminal half-life in Wistar rat at 50 mg/kg, po administered as single dose by UPLC-MS/MS method; type: ADME, organism-based; details: in vivo, read-out: beta t1/2 (converted)
Outline: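 Wistar rats, six per group, single oral dose equivalent to 50 mg/kg gemcitabine; separate group given gemcitabine iv at 7.5 mg/kg. Oral sampling at 5, 10, 15, 30 min and 1, 2, 4, 6, 8, 12, 24 h; iv at 15, 30 min and 2, 4, 8, 12, 24 h. Blood into THU-pretreated heparinized tubes, centrifuged 3000 × g 15 min, plasma at -80 °C. Prodrug and gemcitabine quantified by UPLC-MS/MS. F = AUCpo×Div/AUCiv/Dpo×100%.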

Mus musculus [2] = assay: Toxicity in Kunming mouse assessed as fibrosis in cardiac muscle at 102 mg/kg, po administered once daily for 14 days by hematoxylin/eosin staining based optical microscopic analysis; type: organism-based; details: in vivo, 336 h
Outline: (§1)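 Kunming mice, four per group, dosed orally once daily for 14 days with 102 mg/kg or saline control; body weight recorded every other day. Heart, liver, spleen, lung and kidney fixed in 10% buffered formalin, paraffin-embedded, sectioned, stained with hematoxylin and eosin, and examined by optical microscopy.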

[3] = molecular target: T1, Organic cation/carnitine transporter 2 (Homo sapiens, UniProt O76082); assay: Ratio of drug transport assessed as OCTN2 transporter mediated drug uptake in human Caco2 cells at 1 to 800 uM in presence of Na+ to drug transport assessed as OCTN2 transporter mediated drug uptake in human Caco2 cells at 1 to 800 uM in presence of N-methyl-D-glucamine; type: ADME, cell-based; details: caco-2, 800 µM
T1 sequence (O76082 whole entry): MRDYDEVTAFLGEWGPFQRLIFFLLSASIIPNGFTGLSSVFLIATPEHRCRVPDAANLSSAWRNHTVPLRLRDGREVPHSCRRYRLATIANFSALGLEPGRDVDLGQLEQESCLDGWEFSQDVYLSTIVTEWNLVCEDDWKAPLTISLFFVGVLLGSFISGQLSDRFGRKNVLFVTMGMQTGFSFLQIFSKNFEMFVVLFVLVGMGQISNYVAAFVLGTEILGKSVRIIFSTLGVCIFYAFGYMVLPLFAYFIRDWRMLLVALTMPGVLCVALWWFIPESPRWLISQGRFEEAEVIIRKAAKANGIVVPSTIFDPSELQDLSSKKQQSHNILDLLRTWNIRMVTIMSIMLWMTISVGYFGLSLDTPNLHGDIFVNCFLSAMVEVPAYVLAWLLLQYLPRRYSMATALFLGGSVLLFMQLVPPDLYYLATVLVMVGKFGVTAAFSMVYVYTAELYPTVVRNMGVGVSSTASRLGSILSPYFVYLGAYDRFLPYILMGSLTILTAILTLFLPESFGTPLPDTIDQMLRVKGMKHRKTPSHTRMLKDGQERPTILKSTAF

Mus musculus [4] = assay: Toxicity in Kunming mouse assessed as […] degeneration in cardiac muscle at 102 mg/kg, po administered once daily for 14 days by hematoxylin/eosin staining based optical microscopic analysis; type: organism-based; details: in vivo, 336 h; outline: as §1
Mus musculus [5] = assay: Toxicity in Kunming mouse assessed as inflammatory infiltrates in lung at 102 mg/kg, po administered once daily for 14 days by hematoxylin/eosin staining based optical microscopic analysis; type: organism-based; details: in vivo, 336 h
Outline: (§2)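 Kunming mice, four per group, dosed orally once daily for 14 days with test article or physiological saline control, body weight recorded every other day. After sacrifice, heart, liver, spleen, lung and kidney were fixed at once in 10% buffered formalin, paraffin-embedded, sectioned, H&E stained and examined by optical microscopy for hydropic degeneration, inflammatory infiltrates and fibrosis.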

Mus musculus [6] = assay: Toxicity in Kunming mouse assessed as inflammatory infiltrates in spleen at 102 mg/kg, po administered once daily for 14 days by hematoxylin/eosin staining based optical microscopic analysis; type: organism-based; details: in vivo, 336 h; outline: as §2

C[N+](C)(C)CC(CC(=O)[O-])OC(=O)CCCCC(=O)Nc1ccn([C@@H]2O[C@H](CO)[C@@H](O)C2(F)F)c(=O)n1 (some centres not stated)
uptake ratio at 25 µM (OCTN2): 3 to 8
half-life [1]: 6.8 h
Activity (Mus musculus [2]): Non-Toxic
Ratio [3]: 2 to 10
Activity (Mus musculus [4]): Non-Toxic
Activity (Mus musculus [5]): Non-Toxic
Activity (Mus musculus [6]): Non-Toxic
